The values below come from ChEMBL document CHEMBL4002589, “Tri- and Tetrasubstituted Pyridinylimidazoles as Covalent Inhibitors of c-Jun N-Terminal Kinase 3” (J Med Chem, 2017).

Data set [1] has as its target Mitogen-activated protein kinase 14 (Homo sapiens, UniProt Q16539). In words: Inhibition of GST-His tagged human p38alpha expressed in Escherichia coli assessed as reduction in ATF2 phosphorylation measured after 60 mins by ELISA. The method, boiled down: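 ELISA kinase assays run in parallel for JNK3 and p38α, with 60 min incubation. IC50 values are the mean of three experiments.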
A general note: An ELISA detects its analyte on a solid surface through an enzyme-linked reagent.

The target in data set [2] is MAP kinase-activated protein kinase 2 (Homo sapiens) (UniProt P49137). Kind of data set: Inhibition of human MAPKAPK2 expressed in Sf9 cells assessed as residual activity at 0.5 uM relative to control. The method, boiled down:
(§1)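 Each inhibitor is tested at a single concentration, 1 µM or 0.5 µM depending on the compound. Results are reported as residual kinase activity.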

The target of data set [3] is Angiopoietin-1 receptor (Homo sapiens) (UniProt Q02763). Kind of data set: Inhibition of human wild type C-terminal GST-His-tagged TIE2 expressed in Sf9 cells assessed as residual activity at 0.5 uM relative to control. The method, boiled down:
as §1

Data set [4] deals with Mitogen-activated protein kinase 10 (Homo sapiens, UniProt P53779). Kind of data set: Inhibition of recombinant 6x-His-tagged JNK3 (39 to 402 residues) (unknown origin) expressed in Escherichia coli BL21(DE3) assessed as reduction in ATF2 phosphorylation measured after 50 mins by ELISA.
The target in data set [5] is Casein kinase I isoform delta (Homo sapiens) (UniProt P48730). In words: Inhibition of CK1 delta (unknown origin) assessed as residual activity at 0.5 uM. The method, boiled down:
as §1

Data set [6] in a line: Drug metabolism in human liver microsomes at 100 uM preincubated with NADPH regenerating system for 5 mins followed by addition of liver microsomes measured after 180 mins by LC-MS analysis. The settings on record: read-out: Drug metabolism. Type of data set: ADME, microsome. A general note: Microsomes from liver hold many membrane-bound enzymes, among them those of drug oxidation.

Data set [7] can be described thus: Glutathione reactivity at 10 uM after 54 mins in presence of 5 mM GSH by HPLC method. The method, boiled down: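 Test compound (10 µM) is incubated with glutathione (5 mM) under conditions like those of the kinase activity assay (max. concentration 10 µM, 54 min, 37°C).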
For data set [8], the system named is Mitogen-activated protein kinase 10 (Homo sapiens), P53779 [C154A]. Kind of data set: Covalent binding affinity to JNK3 C154A mutant (unknown origin) at 5 molar excess after 1 hr by LC-muESI-QTOF mass spectrometry. The method, boiled down: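 Intact-protein mass spectrometry with a JNK3 mutant carrying Cys-154→Ala. Inhibitor is incubated with the protein. Unbound and reversibly bound ligand are removed by chromatography and by a high declustering potential before ionization. The protein is then analysed by LC-µESI-QTOF to look for a mass shift from a covalent adduct.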

Structures are written as SMILES. Activity calls are given as the source filed them. The rule behind the calls is not given here.

Chain of Mitogen-activated protein kinase 10 (P53779 whole entry, the tested form may be a part, canonical isoform): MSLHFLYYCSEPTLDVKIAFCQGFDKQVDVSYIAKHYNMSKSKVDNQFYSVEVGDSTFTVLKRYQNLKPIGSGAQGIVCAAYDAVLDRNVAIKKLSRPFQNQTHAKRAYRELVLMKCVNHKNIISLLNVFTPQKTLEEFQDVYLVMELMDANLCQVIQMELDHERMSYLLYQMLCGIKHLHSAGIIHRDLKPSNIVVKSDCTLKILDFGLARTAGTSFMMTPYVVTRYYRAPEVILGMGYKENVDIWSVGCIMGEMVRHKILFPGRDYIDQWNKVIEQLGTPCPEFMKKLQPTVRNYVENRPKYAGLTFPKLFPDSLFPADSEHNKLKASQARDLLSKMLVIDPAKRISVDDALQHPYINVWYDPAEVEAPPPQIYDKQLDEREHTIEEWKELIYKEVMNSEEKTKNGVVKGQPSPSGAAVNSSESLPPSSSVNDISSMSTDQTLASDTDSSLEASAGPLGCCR
Chain of Mitogen-activated protein kinase 14 (Q16539 whole entry): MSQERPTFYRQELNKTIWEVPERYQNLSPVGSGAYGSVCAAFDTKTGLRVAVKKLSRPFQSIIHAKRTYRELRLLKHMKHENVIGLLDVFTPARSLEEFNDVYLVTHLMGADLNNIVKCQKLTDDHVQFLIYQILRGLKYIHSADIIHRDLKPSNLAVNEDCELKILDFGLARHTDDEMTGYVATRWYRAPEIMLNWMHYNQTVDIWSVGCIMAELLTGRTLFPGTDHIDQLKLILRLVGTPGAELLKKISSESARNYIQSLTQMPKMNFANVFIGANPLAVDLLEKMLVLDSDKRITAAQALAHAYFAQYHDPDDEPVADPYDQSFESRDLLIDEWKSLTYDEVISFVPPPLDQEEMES
Chain of Mitogen-activated protein kinase 10 (Homo sapiens), P53779 [C154A] (P53779 whole entry C154A): as the sequence (P53779 whole entry, the tested form may be a part, canonical isoform) above, with C154A counted along it
Chain of Casein kinase I isoform delta (Homo sapiens) (P48730 whole entry, looked up, canonical isoform): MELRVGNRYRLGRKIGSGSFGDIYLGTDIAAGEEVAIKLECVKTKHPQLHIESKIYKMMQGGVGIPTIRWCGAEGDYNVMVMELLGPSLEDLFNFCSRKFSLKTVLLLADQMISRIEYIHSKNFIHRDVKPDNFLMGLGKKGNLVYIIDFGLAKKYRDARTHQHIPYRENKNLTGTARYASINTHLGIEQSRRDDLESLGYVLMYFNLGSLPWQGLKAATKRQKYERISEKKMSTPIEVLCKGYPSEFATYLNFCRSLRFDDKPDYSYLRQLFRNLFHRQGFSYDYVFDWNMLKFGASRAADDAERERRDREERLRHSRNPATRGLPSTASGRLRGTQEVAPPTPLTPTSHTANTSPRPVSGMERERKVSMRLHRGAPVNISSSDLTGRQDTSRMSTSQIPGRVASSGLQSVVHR
Chain of MAP kinase-activated protein kinase 2 (Homo sapiens) (P49137 whole entry, looked up): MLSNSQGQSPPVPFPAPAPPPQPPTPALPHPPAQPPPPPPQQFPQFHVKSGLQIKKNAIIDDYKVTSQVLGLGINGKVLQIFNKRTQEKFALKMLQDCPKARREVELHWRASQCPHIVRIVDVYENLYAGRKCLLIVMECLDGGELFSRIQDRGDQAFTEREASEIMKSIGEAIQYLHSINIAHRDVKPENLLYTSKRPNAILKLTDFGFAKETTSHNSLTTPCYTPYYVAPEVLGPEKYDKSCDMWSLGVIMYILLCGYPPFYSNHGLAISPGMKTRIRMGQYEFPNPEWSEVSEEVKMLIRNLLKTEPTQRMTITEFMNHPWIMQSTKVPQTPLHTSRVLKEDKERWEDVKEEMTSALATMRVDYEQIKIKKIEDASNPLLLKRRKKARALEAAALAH
Chain of Angiopoietin-1 receptor (Homo sapiens) (Q02763 whole entry): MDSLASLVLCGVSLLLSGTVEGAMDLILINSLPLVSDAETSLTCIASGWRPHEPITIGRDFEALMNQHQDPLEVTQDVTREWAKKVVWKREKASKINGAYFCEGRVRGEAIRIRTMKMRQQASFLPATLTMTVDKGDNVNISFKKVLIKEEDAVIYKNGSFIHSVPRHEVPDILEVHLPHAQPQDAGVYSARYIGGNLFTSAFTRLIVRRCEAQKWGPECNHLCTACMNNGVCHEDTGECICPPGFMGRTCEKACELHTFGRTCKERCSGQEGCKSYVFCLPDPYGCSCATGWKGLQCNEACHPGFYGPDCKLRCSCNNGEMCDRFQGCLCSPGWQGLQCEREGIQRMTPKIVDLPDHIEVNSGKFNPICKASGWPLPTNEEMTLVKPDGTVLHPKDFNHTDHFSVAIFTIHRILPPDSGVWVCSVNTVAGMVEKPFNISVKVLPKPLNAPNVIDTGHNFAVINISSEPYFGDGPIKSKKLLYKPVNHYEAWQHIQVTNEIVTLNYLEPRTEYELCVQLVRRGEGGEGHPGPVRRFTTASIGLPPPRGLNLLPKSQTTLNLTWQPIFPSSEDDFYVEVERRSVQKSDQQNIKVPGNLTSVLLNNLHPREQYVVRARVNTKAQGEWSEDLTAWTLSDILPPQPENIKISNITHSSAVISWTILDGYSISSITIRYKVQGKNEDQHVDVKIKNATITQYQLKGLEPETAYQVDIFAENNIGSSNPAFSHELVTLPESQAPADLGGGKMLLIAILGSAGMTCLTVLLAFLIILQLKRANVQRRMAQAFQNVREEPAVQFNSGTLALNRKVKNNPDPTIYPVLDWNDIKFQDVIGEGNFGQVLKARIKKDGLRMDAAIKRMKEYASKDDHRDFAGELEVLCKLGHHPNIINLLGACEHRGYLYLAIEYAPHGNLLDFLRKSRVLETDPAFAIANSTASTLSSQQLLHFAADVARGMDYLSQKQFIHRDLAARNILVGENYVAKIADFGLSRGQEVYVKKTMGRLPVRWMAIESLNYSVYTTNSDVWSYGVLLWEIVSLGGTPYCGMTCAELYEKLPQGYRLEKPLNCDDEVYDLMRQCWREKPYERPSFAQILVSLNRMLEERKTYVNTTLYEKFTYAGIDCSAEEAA

As a reminder, the IC50 is the concentration needed to halve the response being measured. Consider `C=CC(=O)Nc1cccc(C(=O)Nc2ccc(Nc3cc(-c4c(-c5ccc(F)cc5)nc(SC)n4C)ccn3)cc2)c1`, for which the IC50 in data set [1] was 36 nM; in data set [4], 0.3 nM. Moreover, the Activity in data set [2], in data set [3] and in data set [5] was 30 to 50% in each case. In addition, the metabolised at 3 h, 100 µM in data set [6] came out at 13%. Moreover, the Drug metabolism result in data set [7] is listed as “Metabolite detected”. For the same molecule, the result in data set [8] was inactive.

In the case of `C=CC(=O)Nc1cccc(C(=O)Nc2cccc(Nc3cc(-c4c(-c5ccc(F)cc5)nc(SC)n4C)ccn3)c2)c1`, the IC50 in data set [1] stood at 217 nM; in data set [4], 3 nM.

`C=CC(=O)Nc1ccc(C(=O)Nc2ccc(Nc3cc(-c4c(-c5ccc(F)cc5)nc(SC)n4C)ccn3)c(C)c2)cc1`: the IC50 in data set [1] came to 35 nM; in data set [4], 8 nM.

Turning to `CCC(=O)Nc1cccc(C(=O)Nc2ccc(Nc3cc(-c4c(-c5ccc(F)cc5)nc(SC)n4C)ccn3)cc2)c1C`, the IC50 in data set [1] came to 38 nM; in data set [4], 17 nM.

`CCC(=O)Nc1cccc(C(=O)Nc2ccc(Nc3cc(-c4[nH]c(SC)nc4-c4ccc(F)cc4)ccn3)cc2)c1`: the IC50 in data set [1] was 4 nM; in data set [4], 2 nM.

As for `C=CC(=O)Nc1ccc(C(=O)Nc2ccc(Nc3cc(-c4[nH]c(SC)nc4-c4ccc(F)cc4)ccn3)cc2)cc1`, the IC50 in data set [1] and in data set [4] was 3 nM each time.

`CCC(=O)Nc1ccc(C(=O)Nc2ccc(Nc3cc(-c4c(-c5ccc(F)cc5)nc(SC)n4C)ccn3)c(C)c2)cc1`: the half-inhibitory concentration (IC50) came to 22 nM in data set [1] and 25 nM in data set [4].

With `CCC(=O)Nc1ccc(C(=O)Nc2ccc(Nc3cc(-c4c(-c5ccc(F)cc5)nc(SC)n4C)ccn3)cc2)cc1`, the IC50 in data set [1] was found to be 17 nM; in data set [4], 27 nM.

With `CSc1nc(-c2ccc(F)cc2)c(-c2ccnc(Nc3ccc(N)cc3)c2)[nH]1`, the half-inhibitory concentration (IC50) in data set [1] turned out to be 17 nM; in data set [4], 24 nM.

On to `C=CC(=O)Nc1cccc(C(=O)Nc2ccc(Nc3cc(-c4[nH]c(SC)nc4-c4ccc(F)cc4)ccn3)cc2)c1`, for which the IC50 is 0.8 nM in data set [1] and 0.6 nM in data set [4].

With `C=CC(=O)Nc1ccc(C(=O)Nc2ccc(Nc3cc(-c4c(-c5ccc(F)cc5)nc(SC)n4C)ccn3)cc2)cc1`, the IC50 came out at 47 nM in data set [1] and 10 nM in data set [4]. In data set [8], the outcome was inactive.

As to `CCC(=O)Nc1cccc(C(=O)Nc2ccc(Nc3cc(-c4[nH]c(SC)nc4C)ccn3)cc2)c1`, the IC50 is greater than 10000 nM in data set [1] and 253 nM in data set [4].

Take `C=CC(=O)Nc1cccc(C(=O)Nc2ccc(Nc3cc(-c4c(-c5ccc(F)cc5)nc(SC)n4C)ccn3)cc2)c1C`: the IC50 in data set [1] and in data set [4] was 2 nM throughout.

With `C=CC(=O)Nc1cccc(C(=O)Nc2cccc(Nc3cc(-c4c(-c5ccc(F)cc5)nc(SC)n4C)ccn3)c2)c1C`, the values for the half-inhibitory concentration (IC50) in data set [1] and in data set [4] were 100 nM and 3 nM, respectively.

For `C=CC(=O)Nc1cccc(C(=O)Nc2ccc(Nc3cc(-c4c(-c5ccc(F)cc5)nc(SC)n4C)ccn3)c(C)c2)c1`, the IC50 in data set [1] is 3 nM; in data set [4], 2 nM.

Take `C=CC(=O)Nc1ccc(C(=O)Nc2cccc(Nc3cc(-c4c(-c5ccc(F)cc5)nc(SC)n4C)ccn3)c2)cc1`: the IC50 was found to be 26 nM in data set [1] and 4 nM in data set [4].

As to `CCC(=O)Nc1cccc(C(=O)Nc2ccc(Nc3cc(-c4c(-c5ccc(F)cc5)nc(SC)n4C)ccn3)cc2)c1`, the IC50 in data set [1] came to 126 nM; in data set [4] it was 23 nM.

In the case of `CSc1nc(-c2ccc(F)cc2)c(-c2ccnc(Nc3ccc(NC(=O)c4cccc(N)c4)cc3)c2)n1C`, the IC50 turned out to be 149 nM in data set [1] and 30 nM in data set [4].

Regarding `C=CC(=O)Nc1ccc(C(=O)Nc2ccc(Nc3cc(-c4[nH]c(SC)nc4C)ccn3)cc2)cc1`, the half-maximal inhibitory concentration (IC50) is 5920 nM in data set [1] and 200 nM in data set [4].

`CCC(=O)Nc1cccc(C(=O)Nc2cccc(Nc3cc(-c4c(-c5ccc(F)cc5)nc(SC)n4C)ccn3)c2)c1`: the IC50 was determined as 241 nM in data set [1] and 175 nM in data set [4].
